Sampled rows, rich in hits. Any-hit rate of the full collection: about 4.7%.
MrgX1 PAM = allosterically activates human MrgX1 receptor signaling; Q96LB2; MrgX1-HEK293, Fluo-4 calcium flux, FDSS; active compounds read high; B-score at 10 µM; actives 0.63% (n = 310,000);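 active means plate-corrected calcium response at least 3 library SD above typical, normal starting fluorescence, not activating the receptor alone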;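 further: compound read alongside a low EC10 to EC30 dose of BAM8-22 agonist; peak minus trough fluorescence over baseline measured at the second addition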
Cl transport mod = modulates chloride dependent transport by human KCC2. actives 2.2% (n = 190,000). Q9H2X9. AID 1456. B-score of Tl+ flux slope (higher = more flux/activation; lower = inhibition) at 10 µM. KCC2 cells, thallium flux FluoZin-2 fluorescence;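 active means thallium flux slope and its plate-corrected score both differing from the plate sample mean at a set confidence after two filtering rounds, in either direction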;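 further: slope of fluorescence scaled to starting intensity during 10 to 20 s after thallium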
Target sequence (Q9H2X9 whole entry, looked up): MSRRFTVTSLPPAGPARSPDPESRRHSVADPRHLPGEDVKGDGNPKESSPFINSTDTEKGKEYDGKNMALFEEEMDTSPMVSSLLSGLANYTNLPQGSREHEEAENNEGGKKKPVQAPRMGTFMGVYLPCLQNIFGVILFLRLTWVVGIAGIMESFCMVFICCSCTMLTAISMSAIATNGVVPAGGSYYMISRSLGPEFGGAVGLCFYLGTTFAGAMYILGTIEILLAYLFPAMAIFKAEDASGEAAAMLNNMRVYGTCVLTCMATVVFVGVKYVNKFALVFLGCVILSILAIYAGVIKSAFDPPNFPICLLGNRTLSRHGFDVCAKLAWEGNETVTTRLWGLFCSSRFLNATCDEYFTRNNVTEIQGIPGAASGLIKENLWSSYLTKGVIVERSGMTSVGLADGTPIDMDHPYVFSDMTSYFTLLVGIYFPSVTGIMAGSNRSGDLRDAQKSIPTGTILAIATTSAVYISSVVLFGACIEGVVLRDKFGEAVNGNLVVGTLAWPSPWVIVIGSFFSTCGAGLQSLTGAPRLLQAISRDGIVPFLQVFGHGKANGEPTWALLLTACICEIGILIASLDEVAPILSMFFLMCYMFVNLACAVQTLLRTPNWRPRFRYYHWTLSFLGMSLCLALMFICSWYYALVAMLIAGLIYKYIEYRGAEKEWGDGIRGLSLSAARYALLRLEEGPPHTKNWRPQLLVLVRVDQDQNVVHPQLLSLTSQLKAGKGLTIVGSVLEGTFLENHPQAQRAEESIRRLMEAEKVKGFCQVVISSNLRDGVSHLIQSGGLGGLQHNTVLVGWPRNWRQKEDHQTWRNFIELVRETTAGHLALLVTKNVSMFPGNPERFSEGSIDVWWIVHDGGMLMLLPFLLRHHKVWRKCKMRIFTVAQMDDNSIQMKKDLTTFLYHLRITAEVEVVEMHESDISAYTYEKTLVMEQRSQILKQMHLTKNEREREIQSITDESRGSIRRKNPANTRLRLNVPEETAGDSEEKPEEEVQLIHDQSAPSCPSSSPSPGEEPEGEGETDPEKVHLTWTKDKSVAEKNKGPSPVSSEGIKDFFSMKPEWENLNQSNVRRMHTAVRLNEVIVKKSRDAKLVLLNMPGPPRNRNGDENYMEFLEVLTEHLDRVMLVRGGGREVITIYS
MrgX1 agonist = activates human MrgX1 receptor signaling | actives 0.44% (n = 310,000) | B-score at 10 µM | MrgX1-HEK293 cells, Fluo-4 calcium fluorescence, agonist mode; active compounds read high | AID 588627 | Q96LB2;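 active means calcium response B-score plate-corrected fluorescence ratio at least 3 library SD, with starting fluorescence B-score inside 5 SD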
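Assay system: stable human MrgX1 HEK293 cell line. Quantity: 15,000 cells per well. Schedule: cells plated overnight, dye loaded 0.5 h 37 °C, 0.5 h room temperature. Detection: Fluo-4 NW calcium-flux fluorescence, kinetic read. Read-out basis: peak-minus-minimum fluorescence over baseline, converted to B scores. Control set: positive and negative control wells on each plate.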
MrgX1 antag = antagonists of human MrgX1 receptor | actives 1.3% (n = 310,000) | AID 588676 | MRGX1-HEK293 calcium flux, Fluo-4, BAM8-22 antagonism; active compounds read low | B-score at 10 µM | Q96LB2;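 active means calcium-response B-score plate-corrected more than 3 library SD below zero, starting fluorescence within 5 deviations, no agonist response on first addition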;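 further: peak minus trough fluorescence over baseline after final BAM8-22 challenge near maximal dose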
RGS4 inh = inhibitors of human RGS4; P49798; HEK293 M3R/RGS4 inducible, Fluo-4 calcium flux; active compounds read high; triggered by carbachol at its EC20; B-score at 10 µM; actives 0.45% (n = 310,000);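 active means B-score, a plate-corrected calcium signal, over three deviations above library mean, with baseline fluorescence within five deviations of library mean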;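 further: RGS4 expression induced by doxycycline in cells with stable M3 receptor; B-score is computed from the integrated fluorescence ratio over baseline after carbachol; higher B-score means a larger calcium signal and so more RGS4 inhibition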
RGS4 pot = RGS4 potentiation or activation; B-score at 10 µM; actives 0.92% (n = 310,000); HEK293 M3R/inducible RGS4, carbachol calcium flux Fluo4; active compounds read low;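 active means B-score of the integrated calcium signal more than 4 SD below the library mean, with starting fluorescence not abnormally high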;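 further: negative B-score means reduced calcium response which marks RGS4 activation or potentiation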
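Material: M3R-expressing HEK293 line, RGS4 induced by doxycycline | Schedule: Overnight RGS4 induction, 30 min dye load 37 °C, 20 min compound RT | Measured by: Fluo4 fluorescence kinetic imaging of calcium | Read-out: Integrated calcium ratio converted to B score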
MrgX1 allo conf = human MrgX1 positive allosteric modulation, re-confirmation; shares compounds with MrgX1 PAM; MrgX1-HEK293, Fluo-4 calcium fluorescence, FDSS; actives 13% (n = 1,200); AID 602413; activation (ratio percentage), % at 10 µM;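 active means ratio at least 3 SD above the weak peptide control, stable starting fluorescence, no direct agonism earlier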;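 further: compound followed by low BAM8-22 agonist challenge near EC20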
HEK293 Ca flux = MrgX1 antagonist counter-screen hit in parental HEK293 cells; Fluo-4 calcium fluorescence, FDSS; actives 2% (n = 4,000); shares compounds with MrgX1 antag; fluorescence ratio F(max-min)/F0 at 10 µM;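 active means duplicate-averaged calcium fluorescence ratio at least three times the standard deviation of buffer wells, a nonspecific response in parental cells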
HEK293 Ca counter = MrgX1 allosteric activator counter-screen hit in parental HEK293 cells. parental HEK293 calcium flux, Fluo-4 fluorescence ratio; active compounds read high. shares compounds with MrgX1 antag. actives 0.4% (n = 4,000). fluorescence ratio F(max-min)/F0 at 10 µM;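 active means calcium fluorescence ratio, averaged over duplicates, at least 3 SD of the buffer-well ratio, meaning a nonspecific response in receptor-free cells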;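 further: untransfected parental HEK293 lacking MrgX1 used as counterscreen for MrgX1 allosteric activators; fluorescence change taken during the second addition on a kinetic imager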
HEK293 Ca cntr2 = activity in parental HEK293 cells lacking MrgX1 receptor | shares compounds with MrgX1 antag | Fluo-4 calcium fluorescence (FDSS); active compounds read high | fluorescence ratio F(max-min)/F0 at 10 µM | actives 8.7% (n = 4,000) | AID 624115;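 active means calcium fluorescence ratio at least three times the spread of buffer wells, meaning a non-specific response in parental cells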
An asterisk follows results filed as active; i = inactive; nt = not tested or not shown.

SMILES | MrgX1 PAM | Cl transport mod | MrgX1 agonist | MrgX1 antag | RGS4 inh | RGS4 pot | MrgX1 allo conf | HEK293 Ca flux | HEK293 Ca counter | HEK293 Ca cntr2
COc1ccc(OC(C)C(=O)NC(C)c2ccccc2)cc1 (centres undefined) | i | nt | i | i | i | i | nt | nt | nt | nt
O=C(CCn1cnc2ccccc21)N=Nc1c(O)[nH]c2ccccc12 | i | -0.015 | i | i | i | i | nt | nt | nt | nt
O=C(Nc1ccc(F)cc1)Nc1nnc(COc2ccccc2F)s1 | i | 1.4 | i | i | i | i | nt | nt | nt | nt
O=C(C1CCCCC1)N1CCCc2ccccc21 | i | nt | i | i | i | i | nt | nt | nt | nt
Cc1ccc(OCC(=O)Nc2ccc(N3CCN(C(=O)c4ccco4)CC3)cc2)cc1C | 10* | -0.46 | i | i | i | i | i | i | i | i
O=C(COC(=O)c1ccc(S(=O)(=O)NCc2ccco2)cc1)Nc1ccc(Cl)cn1 | 8.1* | -0.52 | i | i | i | i | i | i | i | i
CC(=O)c1ccc(NC(=O)Nc2ccc3c(c2)nc(C)n3C)cc1 | 8.8* | 0.12 | i | i | i | i | i | i | i | i
CC1Cc2ccccc2N1C(=S)NC(=O)c1cccc(Br)c1 (centres undefined) | 10* | 63* | i | i | i | i | i | i | i | i
Cn1c(-c2ccccc2)cc2onc(-c3ccccc3)c2c1=O | 12* | nt | i | i | nt | nt | 21%* | i | i | i
COCc1cc(Sc2ccc(Br)cc2)nc(-c2ccccc2)n1 | 8.9* | 1.2 | i | i | i | i | i | i | i | i
O=C(N/N=C/c1ccc([N+](=O)[O-])s1)c1ccncc1 | i | 1.1 | i | i | i | i | nt | nt | nt | nt
N#Cc1ccc(-c2ccco2)nc1SCC(=O)c1ccc(Cl)cc1 | 8.4* | -0.012 | i | i | i | i | i | 0.48* | i | i
Cc1cccc(NC(=O)c2ccc3c(Cl)c4c(nc3c2)CCCC4)n1 | 20* | 0.49 | i | i | i | i | i | i | i | i
COCCCNC(=S)Nc1ccc(S(=O)(=O)Nc2cc(OC)nc(OC)n2)cc1 | i | nt | i | i | i | i | nt | nt | nt | nt
C=CCSc1nnc(-c2ccccc2N=Cc2c(C)[nH]n(-c3ccccc3)c2=O)c(=O)[nH]1 | 8.7* | -0.87 | i | i | i | i | i | i | i | i
Nc1nonc1C(=O)NCCN=Cc1cc(Cc2ccccc2)cc(Br)c1O | i | nt | i | i | i | i | nt | nt | nt | nt
Cc1ccc(NC(=O)CSc2nnc(C3CC3)n2N)cc1S(=O)(=O)N1CCOCC1 | 7.9* | 0.66 | i | i | i | i | i | i | i | i
CCOC(=O)[C@@H]1[C@H]2COc3ccc(Br)cc3[C@@H]2N2C(=O)N(c3ccccc3)C(=O)[C@@]12C | i | nt | i | i | i | i | nt | nt | nt | nt
CCC1C(=O)NCCN1C(=O)c1ccc2nc(Cc3cccc(Cl)c3)oc2c1 (centres undefined) | i | nt | i | i | i | i | nt | nt | nt | nt
c1ccc(-c2ccc(C(c3ccccc3)n3ccnc3)cc2)cc1 (centres undefined) | i | -1.2 | i | i | i | i | nt | nt | nt | nt
CC(=O)c1c(O)c(C)c(-c2ccccc2)n(-c2ccccc2)c1=O | i | nt | i | i | i | i | nt | nt | nt | nt
CN(C(=O)COC(=O)C1CCN(S(=O)(=O)c2c(Cl)cccc2Cl)CC1)C1CCCCC1 | i | nt | i | i | i | i | nt | nt | nt | nt

Source: PubChem
